These results are taken from ChEMBL document CHEMBL2034836, “Synthesis and anti-HIV activities of glutamate and peptide conjugates of nucleoside reverse transcriptase inhibitors” (J Med Chem, 2012).

Broadly, the EC50 is the concentration that produces a half-maximal response. The IC50 is the point on the concentration scale where inhibition reaches its midpoint. Usually IC90 stands for the concentration at which the effect reaches the 90% level.

Bounds are passed on as bounds.

Assay [1] has as its system Human immunodeficiency virus 1. The assay can be described thus: Antiviral activity against HIV1 3B infected in HeLa P4/R5 cells assessed as reduction of viral infection incubated for 2 hrs followed by incubated in drug-free medium for 46 hrs by single round infection beta-galactosidase reporter gene assay. It is filed as functional, organism-based. Particulars: Human immunodeficiency virus 1, 3B. The method in brief:
(§1)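 P4R5 MAGI cells (CD4 and coreceptors, HIV-1 LTR–β-galactosidase reporter) seeded at 1.2 × 10^4 cells/well ~18 h before infection; exposed 2 h at 37 °C to cell-free X4 IIIB or R5 BaL virus with or without compound, washed, cultured 46 h more; β-galactosidase chemiluminescent read-out. Infection reduction relative to untreated; EC50 by regression; triplicate wells; dextran sulfate control.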
On the technique in general: A reporter such as luciferase makes a cellular process visible.

For assay [2], the system named is Human immunodeficiency virus 1. Put plainly: Antiviral activity against HIV1 BaL infected in HeLa P4/R5 cells assessed as reduction of viral infection incubated for 2 hrs followed by incubated in drug-free medium for 46 hrs by single round infection beta-galactosidase reporter gene assay. Particulars: Human immunodeficiency virus 1, BaL. It is filed as functional, organism-based. The method in brief:
as §1

The next assay deals with HeLa. Put plainly: Cytotoxicity against human HeLa P4/R5 cells after 48 hrs by MTT assay. It is filed as cell-based. Particulars: read-out: EC50 (the source's name). The method in brief:
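Same P4R5 MAGI cell design as the infection assay but without virus; viability read by MTT tetrazolium reduction; each concentration tested in triplicate wells.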

The test system of assay [3] is Human immunodeficiency virus 1. The assay can be described thus: Antiviral activity against wild type HIV1 clade B 94US3393IN clinical isolate infected in PHA-P-stimulated human PBMC assessed as reverse transcriptase activity incubated for 6 hrs followed by incubated in drug-free medium for 6 days by multiround infection assay. Particulars: Human immunodeficiency virus 1, clade B 94US3393IN. It is filed as functional, organism-based.

Assay [4] concerns Human immunodeficiency virus 1. Put plainly: Antiviral activity against wild type HIV1 clade C 98USMSC5016 clinical isolate infected in PHA-P-stimulated human PBMC assessed as reverse transcriptase activity incubated for 6 hrs followed by incubated in drug-free medium for 6 days by multiround infection assay. It is filed as functional, organism-based. Particulars: Human immunodeficiency virus 1, clade C 98USMSC5016.

Assay [5] concerns Human immunodeficiency virus 1. Put plainly: Antiviral activity against NNRTI-resistant HIV1 clade B A-17 clinical isolate infected in PHA-P-stimulated human PBMC assessed as reverse transcriptase activity incubated for 6 hrs followed by incubated in drug-free medium for 6 days by multiround infection assay. To be noted: Human immunodeficiency virus 1, clade B A-17. It is filed as functional, organism-based.

Assay [6] has as its system Human immunodeficiency virus 1. Put plainly: Antiviral activity against multidrug-resistant HIV1 clade B 4775-5 clinical isolate infected in PHA-P-stimulated human PBMC assessed as reverse transcriptase activity incubated for 6 hrs followed by incubated in drug-free medium for 6 days by multiround infection assay. Particulars: Human immunodeficiency virus 1, clade B 4775-5. It is filed as functional, organism-based.

In assay [7] the test system is Human immunodeficiency virus 1. Put plainly: Ratio of zidovudine EC50 to compound EC50 for HIV1 3B infected in HeLa P4/R5 cells. It counts as functional.
In assay [8] the test system is Human immunodeficiency virus 1. Put plainly: Ratio of zidovudine EC50 to compound EC50 for HIV1 BaL infected in HeLa P4/R5 cells. It counts as functional.
Assay [9] has as its system Human immunodeficiency virus 1. The assay can be described thus: Ratio of lamivudine EC50 to compound EC50 for HIV1 3B infected in HeLa P4/R5 cells. It is filed as functional.
Assay [10] concerns Human immunodeficiency virus 1. The assay can be described thus: Ratio of lamivudine EC50 to compound EC50 for HIV1 BaL infected in HeLa P4/R5 cells. It is filed as functional.

With `CCCCCCCCCCCCCC(=O)NCCCC[C@H](NC(=O)[C@H](CCC(=O)OC[C@H]1O[C@@H](n2cc(C)c(=O)[nH]c2=O)C[C@@H]1F)NC(=O)CCCCCCCCCCCCC)C(=O)O`, the results for the EC50 in [1] and in [2] were 26800 nM and 29100 nM, respectively. Moreover, the CC50 in the assay with HeLa was greater than 108000 nM.
Taken in the same sequence, the figures for `CCCCCCCCCCCCCC(=O)NCCCC[C@H](NC(=O)CCNC(=O)[C@H](CCC(=O)OC[C@H]1O[C@@H](n2cc(C)c(=O)[nH]c2=O)C[C@@H]1F)NC(C)=O)C(=O)O` were 10600 nM, 6900 nM and greater than 121000 nM.
Taken in the same sequence, the figures for `CCCCCCCCCCCCCC(=O)OC[C@H](NC(C)=O)C(=O)NCCC(=O)N[C@@H](CCC(=O)OC[C@H]1O[C@@H](n2cc(C)c(=O)[nH]c2=O)C[C@@H]1F)C(=O)NCC(=O)O` were 11100 nM, 6900 nM and greater than 119000 nM.
Taken in the same sequence, the figures for `CCCCCCCCCCCCCC(=O)OC[C@H](NC(C)=O)C(=O)NCCC(=O)N[C@@H](CCC(=O)OC[C@H]1O[C@@H](n2cc(C)c(=O)[nH]c2=O)C[C@@H]1N=[N+]=[N-])C(=O)NCC(=O)O` were 63100 nM, 86400 nM and greater than 116000 nM.
`CCCCCCCCCCCCCC(=O)N[C@@H](CCC(=O)OC[C@H]1O[C@@H](n2cc(C)c(=O)[nH]c2=O)C[C@@H]1F)C(=O)OC[C@H]1O[C@@H](n2cc(C)c(=O)[nH]c2=O)C[C@@H]1N=[N+]=[N-]`: the figures for the EC50 in assay [1] and in assay [2] were 2400 nM and 3600 nM, respectively. Further, the CC50 with HeLa is greater than 120000 nM.
On the same counts, the results for `CC(=O)N[C@@H](CCC(=O)OC[C@H]1O[C@@H](n2cc(C)c(=O)[nH]c2=O)C[C@@H]1F)C(=O)OC[C@H]1O[C@@H](n2cc(C)c(=O)[nH]c2=O)C[C@@H]1N=[N+]=[N-]` are 13500 nM, 13100 nM and greater than 151000 nM.
With `CCCCCCCCCCCCCC(=O)N[C@@H](CCC(=O)OC[C@H]1O[C@@H](n2cc(C)c(=O)[nH]c2=O)C[C@@H]1F)C(=O)OC[C@@H]1O[C@H](n2ccc(N)nc2=O)CS1`, the EC50 in [1] was found to be 2000 nM; in assay [2], 2700 nM. In the assay on HeLa, the CC50 was greater than 126000 nM.
Taken in the same sequence, the figures for `CC(=O)N[C@@H](CCC(=O)OC[C@H]1O[C@@H](n2cc(C)c(=O)[nH]c2=O)C[C@@H]1F)C(=O)OC[C@@H]1O[C@H](n2ccc(N)nc2=O)CS1` were 17000 nM, 12300 nM and greater than 160000 nM.
On the same counts, the results for `CCCCCCCCCCCCCC(=O)N[C@@H](CCC(=O)OC[C@H]1O[C@@H](n2cc(C)c(=O)[nH]c2=O)C[C@@H]1N=[N+]=[N-])C(=O)OC[C@@H]1O[C@H](n2ccc(N)nc2=O)CS1` are 6000 nM, 6500 nM and greater than 122000 nM.
Taken in the same sequence, the figures for `CC(=O)N[C@@H](CCC(=O)OC[C@H]1O[C@@H](n2cc(C)c(=O)[nH]c2=O)C[C@@H]1N=[N+]=[N-])C(=O)OC[C@@H]1O[C@H](n2ccc(N)nc2=O)CS1` were 12000 nM, 13400 nM and greater than 154000 nM.
Regarding `Cc1cn([C@H]2C[C@H](N=[N+]=[N-])[C@@H](COC(=O)CC[C@H](NC(=O)CCC(=O)OC[C@H]3O[C@@H](n4cc(C)c(=O)[nH]c4=O)C[C@@H]3F)C(=O)OC[C@@H]3O[C@H](n4ccc(N)nc4=O)CS3)O2)c(=O)[nH]c1=O`, the values for the EC50 in assay [1] and in [2] were 900 nM and 1400 nM, respectively. In the assay on HeLa, the CC50 was greater than 107000 nM. The IC50 in assay [3] was 26.7 nM; in assay [4], 22.7 nM; in assay [5], 12.9 nM; in [6], 5.9 nM. For the same molecule, the IC90 in assay [3] was 161 nM; in assay [4] it was 84.5 nM; in assay [5], 28.3 nM; in [6], 46 nM. In addition, the Ratio EC50 stood at 12 in assay [7], 10 in assay [8], 36 in assay [9] and 8 in assay [10].
Consider `CCCCCCCCCCCCCC(=O)N[C@@H](CCC(=O)O)C(=O)OC[C@H]1O[C@@H](n2cc(C)c(=O)[nH]c2=O)C[C@@H]1F`, for which the EC50 in assay [1] came out at 6300 nM; in assay [2], 7700 nM. Further, in the assay with HeLa, the CC50 is greater than 51000 nM.
Taken in the same sequence, the figures for `CCCCCCCCCCCCCC(=O)N[C@@H](CCC(=O)OC[C@@H]1O[C@H](n2ccc(N)nc2=O)CS1)C(=O)OC[C@H]1O[C@@H](n2cc(C)c(=O)[nH]c2=O)C[C@@H]1F` were 600 nM, 300 nM and greater than 38000 nM.
Taken in the same sequence, the figures for `CCCCCCCCCCCCCC(=O)N[C@@H](CCC(=O)OC[C@@H]1O[C@H](n2cc(F)c(N)nc2=O)CS1)C(=O)OC[C@H]1O[C@@H](n2cc(C)c(=O)[nH]c2=O)C[C@@H]1F` were 400 nM, 100 nM and greater than 37000 nM.
As for `Cc1cn([C@H]2C[C@H](F)[C@@H](CO)O2)c(=O)[nH]c1=O` [ALOVUDINE], the results for the EC50 in assay [1] and in [2] were 800 nM and 400 nM, respectively. In addition, the IC50 in [3] amounted to 2 nM; in [4], 2 nM; in [5] it was 26 nM; in [6] it was 107 nM. The IC90 in assay [3] was determined as 20.4 nM; in [4] it was 12.3 nM; in assay [5] it was 87.2 nM; in assay [6], 1060 nM.
For the molecule `Nc1nc(=O)n([C@@H]2CS[C@H](CO)O2)cc1F` [EMTRICITABINE], the EC50 in [1] came to 2000 nM; in assay [2], 800 nM.
On the same counts, the results for `Nc1ccn([C@@H]2CS[C@H](CO)O2)c(=O)n1` [LAMIVUDINE] are 32700 nM and 11300 nM.
Regarding `Cc1cn([C@H]2C[C@H](N=[N+]=[N-])[C@@H](CO)O2)c(=O)[nH]c1=O` [ZIDOVUDINE], the EC50 in assay [1] was determined as 10800 nM; in assay [2], 14200 nM. In addition, the IC90 was found to be 21.3 nM in assay [3], 34.2 nM in assay [4], 152 nM in [5] and 10700 nM in [6].
